# Measurements: ChEMBL document CHEMBL1125085, “Synthesis and anticonvulsant activity of some new 2-substituted 3-aryl-4(3H)-quinazolinones” (J Med Chem, 1990)
# What was measured:
# Mus musculus [1] = test: Rotarod test was used to evaluate neurotoxicity in mice. Toxicity values are reported after 0.5 h.,toxicity at 300 mg/kg; Toxic; format: organism-based; design: dose 300 mg/kg; conditions: in vivo
# Mus musculus [2] = test: Rotarod test was used to evaluate neurotoxicity in mice. Values are reported after 0.5 h, at 300 mg/kg; no activity or toxicity up to 300 mg/kg; format: organism-based; conditions: in vivo
# Mus musculus [3] = test: Anticonvulsant activity was determined in Subcutaneous metrazole (scMet) test 0.5 h after administration of 300 mg/kg in (mice/rat); no activity or toxicity up to 300 mg/kg; format: functional, organism-based
# Mus musculus [4] = test: Anticonvulsant activity was determined in maximal electroshock seizure test 0.5 h after administration of 300 mg/kg in (mice/rat); no activity or toxicity up to 300 mg/kg; format: functional, organism-based
# Mus musculus [5] = test: Subcutaneous metrazole (scMet) test was done, 4.0 hr after administration; no activity or toxicity up to 300 mg/kg; format: functional, organism-based; design: dose 300 mg/kg
# Mus musculus [6] = test: Anticonvulsant activity was determined in maximal electroshock seizure test 4.0 h after administration of 300 mg/kg in (mice/rat); no activity or toxicity up to 300 mg/kg; format: functional, organism-based
# Mus musculus [7] = test: Subcutaneous metrazole (scMet) test was conducted after Injecting intraperitoneally at the time of peak anticonvulsant in phase II test; format: functional
# In short: (§1)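 Phase II testing in male Carworth Farms no. 1 mice, ip dosing in 30% PEG 400 (0.01 mL/g). Groups of 8–16 mice received a range of doses, giving at least three points in 10–90% protection. ED50 with 95% confidence interval was fitted by probit analysis at the time of peak effect. scMet used pentylenetetrazol 85 mg/kg sc.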
# Mus musculus [8] = test: MES test was performed after Injecting intraperitoneally at the time of peak anticonvulsant effect in phase II test; format: functional; conditions: ip; in short: as §1
# Mus musculus [9] = species: Mus musculus; test: Time taken to reach peak activity was reported.; format: functional
# Mus musculus [10] = species: Mus musculus; test: Time taken to reach peak toxicity was reported.; format: organism-based; conditions: in vivo
# Mus musculus [11] = species: Mus musculus; test: (§2) Median toxic dose was measured at time of peak neurologic deficit.; format: functional
# In short: (§3)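 Mice dosed ip in 30% PEG 400. Minimal neurotoxicity was scored by rotorod at the time of peak neurologic deficit. Groups of 8–16 mice were used, with at least three points in the 10–90% range, and TD50 with 95% confidence interval was derived by probit analysis.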
# [12] = Protective index is the ratio of TD50 and ED50 values obtained in the maximal electroshock seizure (MES) test.; format: functional
# In short: (§4)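 Protective index = TD50/ED50. Both values are medians from groups of 8–16 animals per dose, with at least three points in the 10–90% effect range, fitted by probit analysis. Each was taken at its own time of peak effect: seizure protection for ED50, neurologic deficit for TD50.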
# [13] = Protective index is the ratio of TD50 and ED50 values obtained in the subcutaneous metrazole (scMet) test.; format: functional; in short: as §4
# Mus musculus [14] = test: (§5) Subcutaneous metrazole (scMet) test was conducted and median effective dose was determined at the time of peak anticonvulsant and sedative effect.; format: functional; conditions: sc
# In short: (§6)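 Pentylenetetrazol (85 mg/kg in mice, 70 mg/kg in rats) was given subcutaneously in the posterior midline as a 0.5% solution. Compounds were in 30% PEG 400, dosed ip in male Carworth Farms no. 1 mice, or orally in mice and Sprague-Dawley rats. ED50 was read at time of peak effect, using groups of 8–16 animals and ≥3 doses giving 10–90% protection. Probit analysis gave 95% confidence intervals.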
# [15] = as §2; format: organism-based; conditions: mouse, in vivo; in short: as §3
# Mus musculus [16] = test: as §5; format: organism-based; conditions: in vivo; in short: as §6
# Mus musculus [17] = test: Rotarod test was used to evaluate neurotoxicity in mice. Toxicity values are reported after 0.5 h. toxicity at 300 mg/kg; - denotes no activity observed at 300 mg/kg toxic; format: organism-based; conditions: in vivo
smiles,measurement,setting,value
O=C(Cc1nc2ccccc2c(=O)n1-c1ccc(Br)cc1)c1ccncc1,Activity,Mus musculus [1],Toxic
Cc1ccc(-n2c(CC(=O)c3cccnc3)nc3ccccc3c2=O)cc1,Activity,Mus musculus [2],No activity or toxicity up to 300 mg/kg
same,Activity,Mus musculus [3],No activity or toxicity up to 300 mg/kg
same,Activity,Mus musculus [4],No activity or toxicity up to 300 mg/kg
same,Activity,Mus musculus [5],No activity or toxicity up to 300 mg/kg
same,Activity,Mus musculus [6],No activity or toxicity up to 300 mg/kg
O=C(Cc1nc2ccccc2c(=O)n1-c1ccccc1F)c1ccncc1,ED50,Mus musculus [7],50 mg/kg
same,ED50,Mus musculus [8],196 mg/kg
same,TPE,Mus musculus [9],2 h
same,TPE,Mus musculus [10],1 h
same,TD50,Mus musculus [11],832 mg/kg
same,PI,[12],4.2
same,PI,[13],16.6
CCC1(c2ccccc2)C(=O)NC(=O)NC1=O [PHENOBARBITAL],ED50,Mus musculus [14],13.2 mg/kg
COc1ccccc1-n1c(CC(=O)c2ccncc2)nc2ccccc2c1=O,ED50,Mus musculus [7],42 mg/kg
same,TPE,Mus musculus [9],2 h
same,TPE,Mus musculus [10],0.5 h
same,TD50,[15],370 mg/kg
same,PI,[13],8.8
CCC1(C)CC(=O)NC1=O (stereo unspecified) [ETHOSUXIMIDE],ED50,Mus musculus [16],130.4 mg/kg
O=C(Cc1nc2ccccc2c(=O)n1-c1ccccc1Cl)c1cccnc1,Activity,Mus musculus [17],Toxic
